Laboratory results published in PMC10759213 (RSC Advances, 2024).
Where two headings read alike, the source gives them in different places.

Columns and labels:
urease = urease (Canavalia ensiformis, UniProt P07374); assay: In vitro urease inhibition assay; type: biochemical
[1] = DPPH radical scavenging antioxidant assay; details: for Antioxidant activity % Inhibition ± SD: DPPH 300 μM, 37 °C, 30 minutes; for Antioxidant activity EC50: concentration required to scavenge 50% of DPPH; for Antioxidant activity (in words): DPPH
Procedure, shortened: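 Test sample mixed with ethanolic DPPH radical solution (300 μM before mixing), incubated at 37 °C for 30 min, and absorbance read at 515 nm. Percent radical inhibition was calculated against a DMSO negative control, with ascorbic acid as the standard. EC50 is the sample concentration (μg ml−1) needed to scavenge 50% of DPPH.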

urease, sequence (P07374 whole entry, looked up): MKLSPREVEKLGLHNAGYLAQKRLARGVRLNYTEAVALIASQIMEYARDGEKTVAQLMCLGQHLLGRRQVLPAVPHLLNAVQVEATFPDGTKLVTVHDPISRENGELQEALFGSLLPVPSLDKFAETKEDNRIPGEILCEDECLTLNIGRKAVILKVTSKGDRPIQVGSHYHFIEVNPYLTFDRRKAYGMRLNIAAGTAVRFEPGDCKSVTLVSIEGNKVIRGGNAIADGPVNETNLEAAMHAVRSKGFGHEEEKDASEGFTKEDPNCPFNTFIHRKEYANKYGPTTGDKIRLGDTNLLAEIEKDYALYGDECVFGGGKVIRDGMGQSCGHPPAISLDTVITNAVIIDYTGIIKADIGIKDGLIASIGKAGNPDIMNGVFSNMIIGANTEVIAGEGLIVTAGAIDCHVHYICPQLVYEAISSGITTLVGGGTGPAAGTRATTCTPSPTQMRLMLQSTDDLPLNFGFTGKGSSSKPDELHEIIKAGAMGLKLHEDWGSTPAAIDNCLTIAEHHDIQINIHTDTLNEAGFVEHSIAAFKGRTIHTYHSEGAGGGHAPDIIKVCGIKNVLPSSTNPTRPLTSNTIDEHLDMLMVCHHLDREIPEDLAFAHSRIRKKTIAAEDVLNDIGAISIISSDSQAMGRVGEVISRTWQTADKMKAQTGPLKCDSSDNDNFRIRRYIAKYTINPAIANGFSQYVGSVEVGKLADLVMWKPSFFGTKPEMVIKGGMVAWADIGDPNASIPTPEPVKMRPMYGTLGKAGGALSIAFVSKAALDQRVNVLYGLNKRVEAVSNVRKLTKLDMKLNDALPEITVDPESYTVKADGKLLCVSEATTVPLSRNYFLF

Structure (SMILES)	IC50 (urease; read-out: Urease inhibition IC50 ± SD, indophenol method, 15 min at 30 °C, pH 8.2, triplicate)	Antioxidant activity % Inhibition ± SD [1]	Antioxidant activity EC50 [1]	Antioxidant activity (in words) [1]	IC50 (urease)
CC(=O)NO [Acetohydroxamic acid, reference compound]	37 µM				
O=C1O[C@H]([C@@H](O)CO)C(O)=C1O [Ascorbic acid, reference compound]		80%	8.3 µg/mL		
c1ccc2cc3[nH]c(-c4c[nH]c5ccccc45)nc3cc2c1 [Compound 1, 2-(1H-Indol-3-yl)-1H-naphtho[2,3-d]imidazole]		71.1 ± 0.01%	37.5 µg/mL	excellent antioxidant activity	92.3 ± 0.2 µM
CCOc1ccc(-c2nc3cc4ccccc4cc3[nH]2)cc1OC [Compound 2, 2-(4-Ethoxy-3-methoxyphenyl)-1H-naphtho[2,3-d]imidazole]		43 ± 0.01%			73.5 ± 0.65 µM
COc1cc(-c2nc3cc4ccccc4cc3[nH]2)ccc1OC(C)=O [Compound 3, 2-Methoxy-4-(1H-naphtho[2,3-d]imidazol-2-yl)phenyl acetate]		67.4 ± 0.01%	75 µg/mL	excellent antioxidant activity	56.3 ± 0.78 µM
Oc1ccc(Cl)cc1-c1nc2cc3ccccc3cc2[nH]1 [Compound 4, 4-Chloro-2-(1H-naphtho[2,3-d]imidazol-2yl)phenol]		29 ± 0.01%			34.2 ± 0.72 µM
COc1cc(-c2nc3cc4ccccc4cc3[nH]2)cc(OC)c1O [Compound 5, 2,6-Dimethoxy-4-(1H-naphtho[2,3-d]imidazol-2-yl)phenol]		12 ± 0.01%			
COc1ccc(-c2nc3cc4ccccc4cc3[nH]2)cc1O [Compound 6, 2-Methoxy-5-(1H-naphtho[2,3-d]imidazol-2-yl) phenol]		71 ± 0.01%	37.5 µg/mL	excellent antioxidant activity	
CCOc1cc(-c2nc3cc4ccccc4cc3[nH]2)ccc1OC [Compound 7, 2-(3-Ethoxy-4-methoxyphenyl)-1H-naphtho[2,3-d]imidazole]		57.8 ± 0.01%	100 µg/mL		
c1csc(-c2nc3cc4ccccc4cc3[nH]2)c1 [Compound 8, 2-(Thiophen-2-yl)-1H-naphtho[2,3-d]imidazole]		32 ± 0.01%			86.4 ± 0.78 µM
COc1ccc(-c2nc3cc4ccccc4cc3[nH]2)cc1OC [Compound 9, 2-(3,4-Dimethoxyphenyl)-1H-naphtho[2,3-d]imidazole]		57.8 ± 0.02%	100 µg/mL		67.14 ± 0.67 µM
Oc1ccc(-c2nc3cc4ccccc4cc3[nH]2)c(O)c1O [Compound 10, 4-(1H-Naphtho[2,3-d]imidazol-2-yl)benzene-1,2,3-triol]		57.9 ± 0.02%	100 µg/mL		
COc1ccc(Br)c(-c2nc3cc4ccccc4cc3[nH]2)c1O [Compound 11, 3-Bromo-6-methoxy-2-(1H-naphtho[2,3-d]imidazol-2-yl)phenol]		71.1 ± 0.01%	37.5 µg/mL	excellent antioxidant activity	42.4 ± 0.65 µM
c1ccc(-c2nc3cc4ccccc4cc3[nH]2)cc1 [Compound 12, 2-Phenyl-1H-naphtho[2,3-d]imidazole]		43 ± 0.01%			
COc1cc(-c2nc3cc4ccccc4cc3[nH]2)c(OC)cc1Br [Compound 13, 2-(4-Bromo-2,5-dimethoxyphenyl)-1H-naphtho[2,3-d]imidazole]		57.7 ± 0.01%	100 µg/mL		
Fc1cc(Br)ccc1-c1nc2cc3ccccc3cc2[nH]1 [Compound 14, 2-(4-Bromo-2-fluorophenyl)-1H-naphtho[2,3-d]imidazole]		23 ± 0.01%			
Brc1cccc(-c2nc3cc4ccccc4cc3[nH]2)c1 [Compound 15, 2-(3-Bromophenyl)-1H-naphtho[2,3-d]imidazole]		69.3 ± 0.01%	75 µg/mL	excellent antioxidant activity	
